Assay results: publication PMC9669183 (British journal of pharmacology, 2022)
“And” between values parts separate entries of the source, which are not always exact repeats. Identical values can stand only once. Like-named read-outs stand apart in the source and are kept apart here.

Legend:
[1] = target: T1, α1β2γ2L GABAAR (Rattus norvegicus, UniProt P18508+P62813+P63138, INS375LLRMFSFK); test: Potentiation of receptors activated by allosteric agonists; format: cell-based; details: for potentiation of currents elicited by propofol (% of control) / potentiation of the response to phenobarbital (% of control) / potentiation of the peak response to R(+)-etomidate (% of control): 50 μM α7-PAM; for potentiation of the response to phenobarbital (% of control): 1 mM phenobarbital, n=5
[2] = target: T2, α1β3γ2L GABAAR (Homo sapiens, UniProt P14867+P18507+P28472); format: binding; details: for direct effect on fluorescence from α1β3γ2L-bound Gzn-OG (orthosteric site): 3-100 μM α7-PAM, no GABA
[3] = target: T1, α1β2γ2L GABAAR; test: Direct activation, two-electrode voltage clamp in Xenopus oocytes; format: cell-based; details: 50 μM α7-PAM; n=5 oocytes/drug; mean±SEM
[4] = target: T1, α1β2γ2L GABAAR; format: cell-based; details: for potentiation of the response to low GABA (% of control): 50 μM α7-PAM, 2-5 μM GABA (PA<0.10), 100% = no effect, mean±SEM; for free energy change (ΔG) towards stabilizing the active state: co-agonist concerted transition model
[5] = target: T1, α1β2γ2L GABAAR; test: Modulation of steady-state response to saturating GABA, Xenopus oocytes; format: cell-based; details: 50 μM α7-PAM; 1 mM GABA
[6] = target: T1, α1β2γ2L GABAAR; test: Drug combination; format: cell-based; details: for observed PA in the presence of R(+)-etomidate+α7-PAM / predicted PA for R(+)-etomidate+α7-PAM, distinct site model / predicted PA for R(+)-etomidate+α7-PAM, same site model: 50 μM α7-PAM
[7] = target: α1(Q241L)β2γ2L GABAAR (Rattus norvegicus, UniProt P18508+P62813+P63138, INS375LLRMFSFK/Q268L); test: Potentiation of low GABA response, mutant receptor in oocytes; format: cell-based; details: 50 μM; low GABA PA<0.10; mean±SEM
[8] = target: α1β2(N265M)γ2L GABAAR (Rattus norvegicus, UniProt P18508+P62813+P63138, INS375LLRMFSFK/N289M); test: as above; format: cell-based; details: 50 μM; low GABA PA<0.10; mean±SEM
[9] = target: α1β2(M286W)γ2L GABAAR (Rattus norvegicus, UniProt P18508+P62813+P63138, INS375LLRMFSFK/M310W); test: as above; format: cell-based; details: 50 μM; low GABA PA<0.10; mean±SEM
[10] = target: α1(L232C)β2γ2L GABAAR (Rattus norvegicus, UniProt P18508+P62813+P63138, INS375LLRMFSFK/L258C); test: as above; format: cell-based; details: 50 μM; low GABA PA<0.10; mean±SEM
[11] = target: α1(M236C)β2γ2L GABAAR (Rattus norvegicus, UniProt P18508+P62813+P63138, INS375LLRMFSFK/M262C); test: as above; format: cell-based; details: 50 μM; low GABA PA<0.10; mean±SEM
[12] = target: α1(A291W)β2γ2L GABAAR (Rattus norvegicus, UniProt P18508+P62813+P63138, A317W/INS375LLRMFSFK); test: as above; format: cell-based; details: 50 μM; low GABA PA<0.10; mean±SEM
[13] = target: α1β2γ2L(S280C) GABAAR (Rattus norvegicus, UniProt P18508+P62813+P63138, INS375LLRMFSFK/S318C); test: as above; format: cell-based; details: 50 μM; low GABA PA<0.10; mean±SEM
[14] = target: α1β2γ2L(I242C) GABAAR (Rattus norvegicus, UniProt P18508+P62813+P63138, I280C/INS375LLRMFSFK); test: as above; format: cell-based; details: 50 μM; low GABA PA<0.10; mean±SEM
[15] = target: α1β2γ2L(L246C) GABAAR (Rattus norvegicus, UniProt P18508+P62813+P63138, INS375LLRMFSFK/L284C); test: as above; format: cell-based; details: 50 μM; low GABA PA<0.10; mean±SEM
[16] = target: T2, α1β3γ2L GABAAR; test: Potentiation of low GABA response, oocytes; format: cell-based; details: 50 μM; low GABA PA<0.10; mean±SEM
[17] = target: α1β3(M227C)γ2L GABAAR (Homo sapiens, UniProt P14867+P18507+P28472, M252C); test: Potentiation of low GABA response, mutant receptor in oocytes; format: cell-based; details: 50 μM; low GABA PA<0.10; mean±SEM
[18] = target: α1β3(L231C)γ2L GABAAR (Homo sapiens, UniProt P14867+P18507+P28472, L256C); test: as above; format: cell-based; details: 50 μM; low GABA PA<0.10; mean±SEM
[19] = target: α4β2δ GABAA receptor (Homo sapiens, UniProt O14764+P47870+P48169); test: Effect on α4β2δ receptor during long drug applications, oocytes; format: cell-based
α4β2δ GABAA receptor, sequence (P48169 36-554): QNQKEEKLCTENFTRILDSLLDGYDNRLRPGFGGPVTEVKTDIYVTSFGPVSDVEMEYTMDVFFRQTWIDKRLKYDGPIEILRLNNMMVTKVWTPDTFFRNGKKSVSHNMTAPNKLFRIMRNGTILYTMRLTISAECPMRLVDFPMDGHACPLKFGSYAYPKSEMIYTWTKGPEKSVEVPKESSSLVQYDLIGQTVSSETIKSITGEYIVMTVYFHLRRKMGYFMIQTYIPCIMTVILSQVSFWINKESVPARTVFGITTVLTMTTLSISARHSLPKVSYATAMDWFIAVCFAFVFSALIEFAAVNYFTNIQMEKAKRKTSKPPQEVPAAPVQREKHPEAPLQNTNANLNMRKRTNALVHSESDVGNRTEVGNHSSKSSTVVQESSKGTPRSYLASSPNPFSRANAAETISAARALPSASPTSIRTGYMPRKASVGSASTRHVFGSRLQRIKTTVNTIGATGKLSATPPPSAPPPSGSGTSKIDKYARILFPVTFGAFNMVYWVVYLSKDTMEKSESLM
α4β2δ GABAA receptor, sequence (P47870 25-512 limits assumed): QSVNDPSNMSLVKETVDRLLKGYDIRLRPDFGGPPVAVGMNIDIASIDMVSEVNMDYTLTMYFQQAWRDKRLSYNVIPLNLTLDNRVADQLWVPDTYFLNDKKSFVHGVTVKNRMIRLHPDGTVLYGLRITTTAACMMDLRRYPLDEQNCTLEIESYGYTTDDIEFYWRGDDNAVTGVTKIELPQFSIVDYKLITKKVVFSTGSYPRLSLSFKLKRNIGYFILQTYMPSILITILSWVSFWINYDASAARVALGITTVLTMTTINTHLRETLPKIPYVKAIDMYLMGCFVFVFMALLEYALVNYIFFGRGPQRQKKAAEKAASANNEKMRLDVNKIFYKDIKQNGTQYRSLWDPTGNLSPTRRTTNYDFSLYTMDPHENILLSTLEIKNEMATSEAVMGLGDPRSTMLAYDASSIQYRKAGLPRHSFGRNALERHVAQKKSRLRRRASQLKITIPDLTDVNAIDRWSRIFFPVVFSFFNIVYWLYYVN
α4β2δ GABAA receptor, sequence (O14764 25-452): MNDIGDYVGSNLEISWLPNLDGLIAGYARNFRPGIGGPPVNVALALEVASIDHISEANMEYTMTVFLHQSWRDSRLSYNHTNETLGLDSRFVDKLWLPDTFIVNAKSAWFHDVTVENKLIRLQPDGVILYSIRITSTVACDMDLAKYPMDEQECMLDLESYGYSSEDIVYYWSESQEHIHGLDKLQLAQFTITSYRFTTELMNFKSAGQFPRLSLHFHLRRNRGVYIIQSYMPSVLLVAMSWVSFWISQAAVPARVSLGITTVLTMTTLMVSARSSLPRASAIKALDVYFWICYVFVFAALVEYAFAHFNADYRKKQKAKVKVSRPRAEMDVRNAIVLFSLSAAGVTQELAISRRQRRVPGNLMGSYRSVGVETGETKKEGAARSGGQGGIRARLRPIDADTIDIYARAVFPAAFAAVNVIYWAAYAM
Procedure, shortened: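 Human α4β2δ GABAA receptors were expressed in Xenopus laevis oocytes by injecting 3.5-6 ng total cRNA per oocyte. Oocytes were held 1-2 days in ND96 (pH 7.4) with Na pyruvate and antibiotics. Currents were recorded by two-electrode voltage clamp.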

[20] = test system: binary αβ GABAA receptors (α1β2, α1β3); test: Potentiation of binary αβ receptors compared with ternary αβγ, oocytes; format: cell-based
[21] = test system: α4β2 nicotinic receptor; details: at high μM concentrations; ref Arias et al., 2011; Timmermann et al., 2007; cited from earlier work
[22] = test system: α3β4 nicotinic receptor; details: at high μM concentrations; ref Arias et al., 2011; Timmermann et al., 2007; cited from earlier work
[23] = c 0.804, KR,PNU-120596 constrained to 10 μM
[24] = c 0.804, KR,PNU-120596 constrained to 50 μM
[25] = c 0.804, KR,PNU-120596 constrained to 100 μM
[26] = 0.5 μM GABA+20 μM NS-1738+25 μM PAM-2

SMILES | decrease in GABA Ki between 0 (control) and 100 μM α7-PAM [2] [fold] | direct effect on fluorescence from α1β3γ2L-bound Gzn-OG (orthosteric site) [2] | direct activation: response as % of the peak response to 1 mM GABA+50 μM propofol [3] [%] | potentiation of the response to low GABA (% of control) [4] | free energy change (ΔG) towards stabilizing the active state [4] | steady-state response to saturating GABA in presence of α7-PAM (% of control) [5] | observed PA in the presence of R(+)-etomidate+α7-PAM [6] | predicted PA for R(+)-etomidate+α7-PAM, distinct site model [6] | predicted PA for R(+)-etomidate+α7-PAM, same site model [6] | potentiation of currents elicited by propofol (% of control) ([1]; 10 μM propofol) | potentiation of the response to phenobarbital (% of control) [1] | potentiation of the peak response to R(+)-etomidate (% of control) ([1]; 2-4 μM R(+)-etomidate) | Potentiation (% of control), α1(Q241L)β2γ2L [7] | Potentiation (% of control), α1β2(N265M)γ2L [8] | Potentiation (% of control), α1β2(M286W)γ2L [9] | Potentiation (% of control), α1(L232C)β2γ2L [10] | Potentiation (% of control), α1(M236C)β2γ2L [11] | Potentiation (% of control), α1(A291W)β2γ2L [12] | Potentiation (% of control), α1β2γ2L(S280C) [13] | Potentiation (% of control), α1β2γ2L(I242C) [14] | other results
CCOC(=O)c1cncn1[C@H](C)c1ccccc1 [R(+)-etomidate, R-1-(1-ethylphenyl)imidazole-5-ethyl ester] |  |  |  |  |  |  |  |  |  |  |  |  |  |  |  |  |  |  |  |  | PA of response to R(+)-etomidate alone ([1]; 2-4 μM R(+)-etomidate): 0.053±0.015 and 0.041±0.013
CC(C)c1cccc(C(C)C)c1O [propofol] |  |  |  |  |  |  |  |  |  |  |  |  |  |  |  |  |  |  |  |  | PA of currents elicited by propofol alone ([1]; 10 μM propofol): 0.06-0.07
O=C(Nc1cc(Cl)ccc1O)Nc1cc(C(F)(F)F)ccc1Cl [NS-1738, N-(5-Cl-2-hydroxyphenyl)-N’-[2-Cl-5-(trifluoromethyl)phenyl]-urea] | 25 | do not modify fluorescence | 0.86±0.51 | 383±38 % of control | -1.29 kcal/mol | 44±8 % of control | 0.068±0.022 | 0.253±0.055 | 0.007±0.002 | 145±11 % of control | 431±52 % of control | 125±8 % of control | 491 ± 45% of control | 426 ± 61% of control | 613 ±91% % of control | 357 ± 55% of control | 181 ± 15% % of control | 199 ± 22% % of control | 344 ± 60% of control | 376 ±35% of control | PA of response to GABA+NS-1738 ([6]; 0.5 μM GABA+20 μM NS-1738): 0.153±0.043; PA of response to low GABA+NS-1738 ([6]; 0.1-0.5 μM GABA+10 μM NS-1738, 5 oocytes): 0.084±0.028; Potentiation (% of control), α1β2γ2L(L246C) [15]: 262 ± 25% of control; Potentiation (% of control), α1β3γ2L [16]: 301 ± 12% of control; Potentiation (% of control), α1β3(M227C)γ2L [17]: 322 ± 40% of control; Potentiation (% of control), α1β3(L231C)γ2L [18]: 217 ± 36% of control; effect on the α4β2δ receptor [19]: inhibited; magnitude of potentiation in binary αβ vs ternary αβγ receptors [20]: similar; effect on the heteromeric α4β2 nicotinic receptor [21]: inhibit; effect on the heteromeric α3β4 nicotinic receptor [22]: inhibit
NCCCC(=O)O [GABA, γ-aminobutyric acid] |  |  |  |  |  |  |  |  |  |  |  |  |  |  |  |  |  |  |  |  | PA of response to GABA alone ([4]; 2-5 μM GABA (EC6-7)): 0.05-0.06; PA of response to GABA alone ([6]; 0.5 μM GABA, n=5): 0.039±0.013
COc1cc(OC)c(NC(=O)Nc2cc(C)on2)cc1Cl [PNU-120596, N-(5-Cl-2,4-dimethoxyphenyl)-N’-(5-methyl-3-isoxazolyl)-urea] |  | do not modify fluorescence | 0.38±0.09 | 133±11 % of control | -0.26 ± 0.04 kcal/mol and -0.26 kcal/mol | 90±2 % of control |  |  |  |  |  |  |  |  |  |  |  |  |  |  | shift in GABA F/Fo curves ([2]; 3-10 μM α7-PAM): Leftward shift; potentiation EC50 (Hill equation) ([4]; coapplied with low GABA (PA=0.05-0.13)): the fits did not converge; PA of response to low GABA+NS-1738 with PNU-120596 coapplied ([6]; 0.1-0.5 μM GABA+10 μM NS-1738+50 μM PNU-120596, 5 oocytes): 0.074±0.024; predicted PA for GABA+NS-1738+PNU-120596, distinct site model [6, 23]: 0.114; predicted PA for GABA+NS-1738+PNU-120596, same site model [6, 23]: 0.047; predicted PA for GABA+NS-1738+PNU-120596, distinct site model [6, 24]: 0.103; predicted PA for GABA+NS-1738+PNU-120596, same site model [6, 24]: 0.065; predicted PA for GABA+NS-1738+PNU-120596, distinct site model [6, 25]: 0.097; predicted PA for GABA+NS-1738+PNU-120596, same site model [6, 25]: 0.073
Cc1ccc(NC(=O)/C=C/c2ccco2)cc1 [PAM-2, (E)-3-(furan-2-yl)-N-(p-tolyl)-acrylamide] | 3.8 | do not modify fluorescence | 0.70±0.19 | 300 ± 43 % of control | -0.76 kcal/mol | 70±4 % of control | 0.050±0.013 | 0.097±0.030 | 0.008±0.002 | 123±9 % of control | 103±6 % of control | 140±17 % of control | 382 ± 29% of control | 124 ± 6% % of control | 181 ± 12% % of control | 197 ± 8% % of control | 176 ± 11% % of control | 130 ± 7% % of control | 233 ± 16% of control | 189 ± 11% % of control | EC50 [4]: 26 ± 8 µM; Kd [4]: 24.8 ± 10.5 µM; calculated PA for GABA+NS-1738+PAM-2, distinct site model [6, 26]: 0.267±0.065; calculated PA for GABA+NS-1738+PAM-2, same site model [6, 26]: 0.146±0.043; observed PA of response to GABA+NS-1738+PAM-2 [6, 26]: 0.158±0.044; Potentiation (% of control), α1β2γ2L(L246C) [15]: 147 ± 7% % of control; Potentiation (% of control), α1β3γ2L [16]: 176 ± 12% % of control; Potentiation (% of control), α1β3(M227C)γ2L [17]: 163 ± 12% of control; Potentiation (% of control), α1β3(L231C)γ2L [18]: 153 ± 11% of control; effect on the α4β2δ receptor [19]: inhibited; magnitude of potentiation in binary αβ vs ternary αβγ receptors [20]: similar; effect on the heteromeric α4β2 nicotinic receptor [21]: inhibit; effect on the heteromeric α3β4 nicotinic receptor [22]: inhibit
